Data as given in ChEMBL document CHEMBL4396883, “Discovery of CDK5 Inhibitors through Structure-Guided Approach” (ACS Med Chem Lett, 2019).
Active and inactive are the calls of the source. No cut-off for these calls is given here.

Assays:
[1] = molecular target: Cyclin-dependent kinase 5 (Homo sapiens) (UniProt Q00535); experiment: Inhibition of CDK5 in human MOLM13 cells assessed as increase in p27KIP1 level at 5 to 10 uM measured after 24 hrs incubation by Western blot analysis; assay type: cell-based
Cyclin-dependent kinase 5 (Homo sapiens), sequence (Q00535 whole entry, looked up): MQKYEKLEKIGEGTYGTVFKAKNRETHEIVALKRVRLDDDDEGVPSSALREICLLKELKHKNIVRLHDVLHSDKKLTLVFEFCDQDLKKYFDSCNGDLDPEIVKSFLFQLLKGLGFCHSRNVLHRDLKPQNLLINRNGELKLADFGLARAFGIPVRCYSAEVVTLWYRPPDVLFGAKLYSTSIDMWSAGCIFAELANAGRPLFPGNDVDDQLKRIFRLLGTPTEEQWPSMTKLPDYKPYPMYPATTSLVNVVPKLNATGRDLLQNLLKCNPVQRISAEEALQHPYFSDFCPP
Procedure, shortened: (§1)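 Cells treated for 24 h; lysates immunoblotted for pAkt (S473), pRB (S780), cyclin D1, p27KIP1, and cleaved caspase 3 and 7 (MOLM-13); at least two independent repeats.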

[2] = molecular target: Cyclin-dependent kinase 5 (Homo sapiens) (UniProt Q00535); experiment: Inhibition of CDK5 in human MV4-11 cells assessed as decrease in cyclin D1 level at 5 to 10 uM measured after 24 hrs incubation by Western blot analysis; assay type: cell-based; procedure, shortened: as §1
[3] = molecular target: Cyclin-dependent kinase 5 (Homo sapiens) (UniProt Q00535); experiment: Inhibition of CDK5 in human MOLM13 cells assessed as decrease in cyclin D1 level at 5 to 10 uM measured after 24 hrs incubation by Western blot analysis; assay type: cell-based; procedure, shortened: as §1
[4] = molecular target: CDK2/Cyclin A2 (Homo sapiens) (UniProt P24941+P20248); experiment: Inhibition of recombinant full length N-terminal GST tagged human CDK2/CyclinA expressed in baculovirus infected sf9 cells using histone H1 as substrate at 10 uM measured after 30 mins in presence of ATP by ADP-Glo kinase assay relative to control
CDK2/Cyclin A2 = CDK2/Cyclin A2 (Homo sapiens, UniProt P24941); experiment: Inhibition of recombinant full length N-terminal GST tagged human CDK2/CyclinA expressed in baculovirus infected sf9 cells using histone H1 as substrate measured after 30 mins in presence of ATP by ADP-Glo kinase assay
Procedure, shortened: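 CDK2/cyclin A kinase inhibition; Ki values from the average of at least two experiments.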

[5] = molecular target: Cyclin-dependent kinase 5/CDK5 activator 1 (Homo sapiens, UniProt Q00535); experiment: Inhibition of recombinant full length N-terminal GST tagged human CDK5/p25 expressed in baculovirus infected sf9 cells using histone H1 as substrate measured after 60 mins in presence of ATP by ADP-Glo kinase assay; assay type: cell-based
Cyclin-dependent kinase 5/CDK5 activator 1, sequence (Q00535 whole entry, the tested form may be a part): as the sequence (Q00535 whole entry, looked up) above
Cyclin-dependent kinase 5/CDK5 activator 1, sequence (Q15078 whole entry, further chain, the tested form may be a part): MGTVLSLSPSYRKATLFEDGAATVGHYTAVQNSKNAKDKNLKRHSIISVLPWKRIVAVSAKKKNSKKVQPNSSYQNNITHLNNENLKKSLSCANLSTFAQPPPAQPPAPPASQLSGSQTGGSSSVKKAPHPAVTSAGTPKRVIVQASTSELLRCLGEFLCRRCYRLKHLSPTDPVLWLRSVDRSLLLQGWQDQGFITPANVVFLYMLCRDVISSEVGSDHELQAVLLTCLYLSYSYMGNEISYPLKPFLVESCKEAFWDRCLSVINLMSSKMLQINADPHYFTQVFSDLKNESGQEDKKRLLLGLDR

[6] = molecular target: Cyclin-dependent kinase 4/cyclin D1 (Homo sapiens, UniProt P11802); experiment: Inhibition of human recombinant N-terminal GST-tagged CDK4 (S4-E303 residues)/Cyclin D1 (Q4-I295 residues) expressed in sf9 cells using RB-CTF as substrate incubated for 90 mins in presence of ATP by ADP-Glo kinase assay
Cyclin-dependent kinase 4/cyclin D1, sequence (P11802 whole entry, the tested form may be a part): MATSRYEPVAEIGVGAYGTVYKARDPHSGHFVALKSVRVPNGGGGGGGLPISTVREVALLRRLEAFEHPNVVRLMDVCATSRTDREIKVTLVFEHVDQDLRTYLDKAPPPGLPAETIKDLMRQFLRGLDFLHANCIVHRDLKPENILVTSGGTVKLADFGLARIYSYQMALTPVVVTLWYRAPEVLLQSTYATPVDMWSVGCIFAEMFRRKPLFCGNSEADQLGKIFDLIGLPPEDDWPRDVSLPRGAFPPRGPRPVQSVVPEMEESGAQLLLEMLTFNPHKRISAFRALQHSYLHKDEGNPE
Cyclin-dependent kinase 4/cyclin D1, sequence (P24385 whole entry, further chain, the tested form may be a part): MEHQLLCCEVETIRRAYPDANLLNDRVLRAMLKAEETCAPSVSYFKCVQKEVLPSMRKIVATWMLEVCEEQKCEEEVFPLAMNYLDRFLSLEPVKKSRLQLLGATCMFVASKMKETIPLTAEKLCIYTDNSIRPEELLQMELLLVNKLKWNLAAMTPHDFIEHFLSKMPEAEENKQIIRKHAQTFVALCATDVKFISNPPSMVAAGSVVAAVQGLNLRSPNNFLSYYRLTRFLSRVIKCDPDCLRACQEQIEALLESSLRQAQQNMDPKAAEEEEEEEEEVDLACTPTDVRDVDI

CDK9/cyclin T1 = CDK9/cyclin T1 (Homo sapiens, UniProt P50750); experiment: Inhibition of human recombinant full length N-terminal GST His6 fused CDK9 (M1 to F372 residues/ N-terminal His6 tagged Cyclin T1 (M1 to K726 residues) expressed in sf9 cells using RBER-IRStide as substrate incubated for 90 mins in presence of ATP by ADP-Glo kinase assay
CDK9/cyclin T1, sequence (O60563 whole entry, the tested form may be a part): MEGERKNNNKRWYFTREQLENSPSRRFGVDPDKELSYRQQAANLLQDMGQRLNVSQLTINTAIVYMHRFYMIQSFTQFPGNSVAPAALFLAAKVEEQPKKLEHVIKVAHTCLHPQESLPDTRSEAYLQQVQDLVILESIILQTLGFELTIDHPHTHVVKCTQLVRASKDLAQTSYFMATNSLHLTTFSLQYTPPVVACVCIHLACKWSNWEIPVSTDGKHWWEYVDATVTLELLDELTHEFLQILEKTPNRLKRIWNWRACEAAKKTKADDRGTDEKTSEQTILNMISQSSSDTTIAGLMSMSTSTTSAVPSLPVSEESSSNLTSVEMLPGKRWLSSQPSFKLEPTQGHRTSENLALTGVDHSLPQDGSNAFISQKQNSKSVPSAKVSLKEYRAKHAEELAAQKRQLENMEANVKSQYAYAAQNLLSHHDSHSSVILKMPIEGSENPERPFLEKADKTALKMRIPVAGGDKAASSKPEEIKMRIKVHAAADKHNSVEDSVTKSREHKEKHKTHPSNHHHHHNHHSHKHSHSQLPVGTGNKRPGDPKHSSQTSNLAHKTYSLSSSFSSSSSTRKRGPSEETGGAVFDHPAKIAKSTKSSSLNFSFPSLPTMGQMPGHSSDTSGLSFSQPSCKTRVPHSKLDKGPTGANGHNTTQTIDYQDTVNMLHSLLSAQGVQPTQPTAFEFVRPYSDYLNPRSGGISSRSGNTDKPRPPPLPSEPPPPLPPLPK
CDK9/cyclin T1, sequence (P50750 whole entry, the tested form may be a part): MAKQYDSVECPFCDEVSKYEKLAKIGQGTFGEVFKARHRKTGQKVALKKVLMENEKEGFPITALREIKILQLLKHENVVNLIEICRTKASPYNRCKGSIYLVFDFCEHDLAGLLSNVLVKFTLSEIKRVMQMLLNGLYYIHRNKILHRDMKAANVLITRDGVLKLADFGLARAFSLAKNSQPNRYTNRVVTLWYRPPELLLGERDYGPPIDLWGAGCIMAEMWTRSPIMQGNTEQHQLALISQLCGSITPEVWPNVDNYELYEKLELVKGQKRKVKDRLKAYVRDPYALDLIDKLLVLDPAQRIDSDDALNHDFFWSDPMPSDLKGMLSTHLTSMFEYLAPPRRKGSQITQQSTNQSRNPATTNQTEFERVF

CDK7/Cyclin H/MNAT1 = CDK7/Cyclin H/MNAT1 (Homo sapiens, UniProt P50613); experiment: Inhibition of CDK7/cyclinH/MAT1 (unknown origin) using RBER-IRStide as substrate incubated for 120 mins in presence of ATP by ADP-Glo kinase assay; assay type: protein-complex assay
CDK7/Cyclin H/MNAT1, sequence (P51946 whole entry): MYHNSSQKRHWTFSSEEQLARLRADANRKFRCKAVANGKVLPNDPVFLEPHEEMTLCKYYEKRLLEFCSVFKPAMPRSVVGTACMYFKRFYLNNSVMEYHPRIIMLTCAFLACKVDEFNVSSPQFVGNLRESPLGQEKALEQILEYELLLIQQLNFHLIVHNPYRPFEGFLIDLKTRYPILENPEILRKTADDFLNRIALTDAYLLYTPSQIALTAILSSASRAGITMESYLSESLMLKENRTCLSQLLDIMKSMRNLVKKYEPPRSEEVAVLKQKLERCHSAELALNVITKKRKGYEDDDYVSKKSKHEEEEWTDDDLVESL
CDK7/Cyclin H/MNAT1, sequence (P50613 whole entry): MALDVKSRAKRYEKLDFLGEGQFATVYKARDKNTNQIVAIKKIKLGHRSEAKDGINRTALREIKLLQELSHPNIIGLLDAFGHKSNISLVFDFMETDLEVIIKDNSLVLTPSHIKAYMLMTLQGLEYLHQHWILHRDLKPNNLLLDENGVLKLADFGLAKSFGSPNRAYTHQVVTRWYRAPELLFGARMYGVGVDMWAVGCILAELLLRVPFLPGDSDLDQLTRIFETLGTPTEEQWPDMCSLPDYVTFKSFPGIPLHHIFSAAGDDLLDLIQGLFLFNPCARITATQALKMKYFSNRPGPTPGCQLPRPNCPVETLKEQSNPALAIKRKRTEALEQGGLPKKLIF
CDK7/Cyclin H/MNAT1, sequence (P51948 whole entry, further chain): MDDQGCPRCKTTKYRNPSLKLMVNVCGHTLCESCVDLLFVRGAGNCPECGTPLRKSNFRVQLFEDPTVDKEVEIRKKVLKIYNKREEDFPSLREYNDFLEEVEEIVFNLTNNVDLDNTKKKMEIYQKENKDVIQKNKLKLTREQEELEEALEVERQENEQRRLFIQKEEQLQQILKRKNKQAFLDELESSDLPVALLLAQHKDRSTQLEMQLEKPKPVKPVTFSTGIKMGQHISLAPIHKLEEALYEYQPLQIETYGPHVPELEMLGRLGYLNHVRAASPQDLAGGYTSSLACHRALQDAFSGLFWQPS

MV4-11 [7] = experiment: Antiproliferative activity against human MV4-11 cells assessed as growth inhibition measured after 72 hrs by resazurin assay; assay type: functional; conditions: MV4-11, 72 h
Procedure, shortened: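 Leukemia cells exposed to compound for 72 h; viability read by resazurin reduction. GI50 (concentration giving 50% inhibition of proliferation) reported as mean ± SD of three independent experiments.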

[8] = molecular target: Receptor-type tyrosine-protein kinase FLT3 (Homo sapiens, UniProt P36888, ITD); experiment: Inhibition of human recombinant full length GST-fused/His-tagged FLT3 ITD mutant expressed in Sf9 cells using poly (Glu,Tyr) as substrate incubated for 80 mins in presence of ATP by ADP-Glo kinase assay
Receptor-type tyrosine-protein kinase FLT3, sequence (P36888 whole entry, looked up, stated change not applied, the tested form may be a part): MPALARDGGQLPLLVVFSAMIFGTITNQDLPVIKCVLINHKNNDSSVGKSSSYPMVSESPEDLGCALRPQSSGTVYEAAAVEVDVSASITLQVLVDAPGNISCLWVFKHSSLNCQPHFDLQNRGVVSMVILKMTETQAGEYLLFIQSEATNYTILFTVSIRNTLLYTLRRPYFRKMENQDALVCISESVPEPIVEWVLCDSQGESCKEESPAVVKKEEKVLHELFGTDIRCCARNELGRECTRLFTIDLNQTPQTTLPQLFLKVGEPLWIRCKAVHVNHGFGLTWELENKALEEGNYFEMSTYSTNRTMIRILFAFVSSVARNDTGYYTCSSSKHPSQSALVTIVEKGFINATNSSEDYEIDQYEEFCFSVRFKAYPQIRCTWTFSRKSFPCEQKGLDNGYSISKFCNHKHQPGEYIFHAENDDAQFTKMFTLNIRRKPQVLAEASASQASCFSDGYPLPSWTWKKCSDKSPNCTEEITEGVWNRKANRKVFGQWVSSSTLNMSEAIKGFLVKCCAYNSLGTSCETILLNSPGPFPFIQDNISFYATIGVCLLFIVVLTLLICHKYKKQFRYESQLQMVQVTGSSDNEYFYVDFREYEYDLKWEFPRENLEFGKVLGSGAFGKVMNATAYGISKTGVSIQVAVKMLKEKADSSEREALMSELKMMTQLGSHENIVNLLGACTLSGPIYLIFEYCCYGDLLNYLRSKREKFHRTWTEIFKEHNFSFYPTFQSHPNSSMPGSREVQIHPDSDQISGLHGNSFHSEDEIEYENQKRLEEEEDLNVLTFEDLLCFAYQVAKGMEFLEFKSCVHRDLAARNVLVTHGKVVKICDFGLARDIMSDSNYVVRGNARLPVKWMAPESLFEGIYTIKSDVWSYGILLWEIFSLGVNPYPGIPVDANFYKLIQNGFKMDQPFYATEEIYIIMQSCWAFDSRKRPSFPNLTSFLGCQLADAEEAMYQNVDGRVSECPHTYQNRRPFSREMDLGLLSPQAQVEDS

MOLM-13 [9] = experiment: Induction of apoptosis in human MOLM13 cells assessed as late apoptotic cells at 2.5 uM measured after 24 hrs by Annexin V-FITC/PI staining based flow cytometry (reference value: 1.94%); assay type: functional
MOLM-13 [10] = experiment: Induction of apoptosis in human MOLM13 cells assessed as early apoptotic cells at 10 uM measured after 24 hrs by Annexin V-FITC/PI staining based flow cytometry (reference value: 3.38%); assay type: functional
MOLM-13 [11] = experiment: Induction of apoptosis in human MOLM13 cells assessed as late apoptotic cells at 10 uM measured after 24 hrs by Annexin V-FITC/PI staining based flow cytometry (reference value: 1.94%); assay type: functional
[12] = molecular target: Cyclin-dependent kinase 5 (Homo sapiens) (UniProt Q00535); experiment: Inhibition of CDK5 in human MOLM13 cells assessed as decrease in phosphorylated RB protein level at 5 to 10 uM measured after 24 hrs incubation by Western blot analysis; assay type: cell-based; procedure, shortened: as §1
[13] = molecular target: Cyclin-dependent kinase 5 (Homo sapiens) (UniProt Q00535); experiment: Inhibition of CDK5 in human MOLM13 cells assessed as decrease in phosphorylated Akt protein level at 5 to 10 uM measured after 24 hrs incubation by Western blot analysis; assay type: cell-based; procedure, shortened: as §1
MV4-11 [14] = experiment: Cell cycle arrest in human MV4-11 cells assessed as accumulation at G1 phase at 2.5 to 10 uM measured after 24 hrs by propidium iodide staining based flow cytometry analysis; assay type: functional
Procedure, shortened: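 MV4-11 cells treated 24 h at 2.5 and 10 μM; cell-cycle phase distribution (sub-G1, G1, S, G2/M) by flow cytometry; at least two independent experiments, numerical data as mean value.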

[15] = molecular target: Cyclin-dependent kinase 5 (Homo sapiens) (UniProt Q00535); experiment: Inhibition of CDK5 in human MV4-11 cells assessed as decrease in phosphorylated Akt protein level at 5 to 10 uM measured after 24 hrs incubation by Western blot analysis; assay type: cell-based; procedure, shortened: as §1
[16] = molecular target: Cyclin-dependent kinase 5 (Homo sapiens) (UniProt Q00535); experiment: Inhibition of CDK5 in human MV4-11 cells assessed as decrease in phosphorylated RB protein level at 5 to 10 uM measured after 24 hrs incubation by Western blot analysis; assay type: cell-based; procedure, shortened: as §1
[17] = molecular target: Cyclin-dependent kinase 5 (Homo sapiens) (UniProt Q00535); experiment: Inhibition of CDK5 in human MV4-11 cells assessed as decrease in FAK phosphorylation at S732 measured after 24 hrs by Western blot analysis; assay type: cell-based
Procedure, shortened: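 MV4-11 AML cells incubated 24 h with compound across a concentration series; cellular CDK5 activity followed by Western blot of FAK phosphorylation at Ser732.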

[18] = molecular target: Cyclin-dependent kinase 5 (Homo sapiens) (UniProt Q00535); experiment: Inhibition of CDK5 in human MOLM13 cells assessed as increase in cleaved caspase 3 level at 5 to 10 uM measured after 24 hrs by western blot analysis; assay type: cell-based; procedure, shortened: as §1
[19] = molecular target: Cyclin-dependent kinase 5 (Homo sapiens) (UniProt Q00535); experiment: Inhibition of CDK5 in human MOLM13 cells assessed as increase in cleaved caspase 7 level at 5 to 10 uM measured after 24 hrs by western blot analysis; assay type: cell-based; procedure, shortened: as §1
[20] = molecular target: Cyclin-dependent kinase 5 (Homo sapiens) (UniProt Q00535); experiment: Inhibition of CDK5 in human MOLM13 cells assessed as decrease in p21CIP1 level at 5 to 10 uM measured after 24 hrs by western blot analysis; assay type: cell-based
[21] = molecular target: Cyclin-dependent kinase 5 (Homo sapiens) (UniProt Q00535); experiment: Inhibition of CDK5 in human MV4-11 cells assessed as FAK phosphorylation at S732 at 5 to 10 uM measured after 24 hrs by Western blot analysis
MOLM-13 (Homo sapiens) = experiment: Cell cycle arrest in human MOLM-13 cells assessed as accumulation at sub G1 phase at 10 uM measured after 24 hrs by propidium iodide staining based flow cytometry analysis

Row | SMILES | Activity [1] | inhibition [2] | inhibition [3] | inhibition [4] | Ki (CDK2/Cyclin A2) | Ki [5] | Ki [6] | Ki (CDK9/cyclin T1) | Ki (CDK7/Cyclin H/MNAT1) | GI50 (MV4-11 [7]) | IC50 [8] | Activity (MOLM-13 [9]) | Activity (MOLM-13 [10]) | Activity (MOLM-13 [11]) | inhibition [12] | inhibition [13] | Activity (MV4-11 [14]) | inhibition [15] | inhibition [16] | inhibition [17] | other results
1 | Cc1cccc(Nc2ncc3c(n2)CCCC3)c1 | Active | Active | Active | 72% | 3320 nM | 800 nM | > 5000 nM | > 5000 nM | > 5000 nM | 3290 nM | > 10000 nM | 2.68% | 30.11% | 7.92% | Active | Active | Active | Active | Active | Dose-dependent effect | Activity [18]: Active; Activity [19]: Active; inhibition [20]: Active; inhibition [21]: inactive; Activity (MOLM-13 (Homo sapiens)): Active
2 | NS(=O)(=O)c1cccc(Nc2ncc3c(n2)CCCC3)c1 | Active | Active | Active | 95% | 270 nM | 160 nM | > 5000 nM | 1000 nM | > 5000 nM | 2550 nM | 1480 nM | 3.43% | 18.34% | 6.16% | Active | Active | Active | Active | Active | Dose-dependent effect | Activity [18]: Active; Activity [19]: Active; inhibition [20]: Active; inhibition [21]: inactive; Activity (MOLM-13 (Homo sapiens)): Active
